Results on 96 compounds are retold here after ChEMBL document CHEMBL4513216, “Probing the Open Global Health Chemical Diversity Library for Multistage-Active Starting Points for Next-Generation Antimalarials” (ACS Infect Dis, 2020).

A short description of this data set: Toxicity liver stage against HepG2, at 10uM. Particulars: human, HepG2-A16-CD81EGFP cells; read-out: INHIBITION
It is filed as cell-based. More on the design: test concentration 10 uM, cell line HepG2-A16-CD81EGFP. The gist of the method: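 Uninfected HepG2-A16-CD81EGFP cells, 3 × 10^3 per well, 1536-well, plated on prespotted compound at 10 μM final, parasite-free screening media added to match infected plates; puromycin 10 μM positive, DMSO 0.5% negative; run in parallel with 48 h PbLuc assay at 37 °C, 5% CO2; viability by CellTiter-Glo luminescence, normalized to controls.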
In the case of `CC(CNC(=O)c1cccnc1)Oc1ccc(F)cc1` (stereo unspecified), the cytotoxicity at 10 µM is -6.98%.
Then `CCC1CN(C(=O)NCc2cccnc2-n2cccn2)CCO1` (stereo unspecified), with -12.5%.
Then `COC(=O)[C@H]1CN(C(=O)NC(C)C)CCN1C(=O)CSC`, with -6.52%; and `O=C(COC1CCCC1)N1C[C@@H]2CN(Cc3ccoc3)CCO[C@@H]2C1`, with 4.65%.
The result for `CNC(=O)c1ccc(C2CN(CC(=O)N(C)C)CCO2)nc1` (stereo unspecified) reads 7.15%; that for `Cc1ccc(CNCC2Cn3nncc3CO2)o1` (stereo unspecified), -113%; that for `CN(C)C1CN(C(=O)Nc2cccc(OC(F)F)c2)C1`, -0.317%.
As for `Cc1noc([C@@H]2C[C@H]3OCC[C@H]3N(S(C)(=O)=O)C2)n1`, the cytotoxicity at 10 µM is -9.67%.
The result for `Cc1cc(OCC(=O)N2CCCC(c3noc(C)n3)C2)no1` (stereo unspecified) reads -0.0722%; that for `COc1ccc(N(C)C(=O)c2cccc(S(C)(=O)=O)c2)cn1`, 7.36%.
The result for `Nc1nc(C2CCN(C(=O)c3cncs3)CC2)cs1` reads -1.49%.
Regarding `CCC(CO)N(Cc1ccc(C(=O)O)cc1)Cc1ccsc1` (stereo unspecified), the cytotoxicity at 10 µM is 2.17%.
On to `CCOCC1CN(c2ccncn2)Cc2cnn(CC)c21` (stereo unspecified), for which the cytotoxicity at 10 µM amounted to 3.04%.
Then `Cc1cc(OC(F)F)c(C(=O)NCC(O)c2cccc(F)c2)s1` (stereo unspecified), with -4.3%; and `Cc1nc(CN2CCC3(CC2)NC(=O)CC3c2ccncc2)cs1` (stereo unspecified), with 5.79%; and `CCC(C(=O)NCc1ccncc1)N(c1ccc(F)cc1)S(C)(=O)=O` (stereo unspecified), with -5.48%.
For `CC(=O)N(Cc1noc(C)n1)C1CCN(Cc2ccncc2Cl)C1` (stereo unspecified), the cytotoxicity at 10 µM was found to be 5.87%.
The result for `CN(C(=O)C1CCOCC1)[C@@H]1CCC[C@@H](N2CCCC2)[C@@H]1O` reads -6.22%.
In the case of `CCOCCN1CCN(CCC(=O)N2CCCCC2)CC1`, the cytotoxicity at 10 µM was -7.71%.
Then `CN(C)c1ccc(NC(=O)C2CN(Cc3ccccc3)CCO2)cn1` (stereo unspecified), with 4.46%; and `Nc1nc(CCC(=O)N2CCOC(CC3CCCCC3)C2)cs1` (stereo unspecified), with -9.18%.
The result for `Cc1ccc(OCC(=O)NS(=O)(=O)c2c(C)noc2C)cc1C` reads -1.96%; that for `CCS(=O)(=O)N1CCC(OC)c2ccccc2N(CC(=O)NC)C(=O)C1` (stereo unspecified), -1.42%.
Then `CN(C)C(=O)CNC(=O)c1nc2c(s1)CCCN2Cc1ccccc1`, with 8.13%.
As for `COc1cccc(CNc2cc(CO)ccc2Cl)c1`, the cytotoxicity at 10 µM is -13.3%.
For the compound `CCc1cc(C(=O)N2CC[C@@H](c3ccc4c(c3)OCO4)[C@H](O)C2)ccn1`, the cytotoxicity at 10 µM worked out at 1.48%.
Take `Cc1cc(CN2C[C@@H]3CN(Cc4ccsc4)CCO[C@@H]3C2)no1`: the cytotoxicity at 10 µM was -139%.
The result for `COCCNC(=O)C(C)n1nc(-c2ccc(C)o2)cc(N)c1=O` (stereo unspecified) reads 1.26%.
On to `C[C@@H]1CN(C(=O)CCc2nncn2C)C[C@@]1(O)C1CCC1`, for which the cytotoxicity at 10 µM is -4.97%.
Then `CCOCC(=O)N1CCC2(CC1)COCCN2CCN(C)C`, with -0.464%; and `COc1cccc2c1OCC(CNC(=O)CCCN1CCOCC1)C2` (stereo unspecified), with 16.6%.
The result for `CNc1ncc(C(=O)N2CCOC(C(=O)NC3CCCC3)C2)cn1` (stereo unspecified) reads 12.2%; that for `CCCN(Cc1cnn(C)c1)S(=O)(=O)c1ccc(F)c(C#N)c1`, 6.69%; that for `CCNC(=O)CN(Cc1ccoc1)C1CCCCC1`, 7.59%.
Then `CN(CCCc1cnn(C)c1)Cc1cc2n(n1)CCCN(C)C2`, with -0.857%; and `Cc1cc(CS(=O)(=O)N(C)C(C)c2ccc(Cl)cc2)on1` (stereo unspecified), with 9.72%; and `CN(C)C(=O)CS(=O)(=O)Cc1ccn(-c2cccc(F)c2)n1`, with 3.03%.
For the compound `CC1c2ncc(Cn3cccn3)n2CCN1Cc1cccnc1` (stereo unspecified), the cytotoxicity at 10 µM worked out at 6.49%.
Then `O=S1(=O)N=C(SCc2ccc(Cl)cc2)Nc2ccc(F)cc21`, with 27.6%.
The result for `COC(=O)c1cc(C(=O)N2CCCCC2C)n(-c2ccccc2)n1` (stereo unspecified) reads -13.7%.
As to `CC(NCc1cnc(C2CCC2)s1)c1ccc(-n2cncn2)cc1` (stereo unspecified), the cytotoxicity at 10 µM is 1.44%.
The result for `CO[C@@H]1CC[C@H]2[C@H]1OCCN2C(=O)COc1ccc(C)cc1` reads -99%; that for `O=C(NCCc1ccncc1)[C@H]1C[C@@H]2CCN(c3nncs3)C[C@H]2O1`, 4.36%.
The result for `CCCn1ncc(C(=O)N2CCN(C3Cc4ccccc4C3)CC2)c1C` reads -139%; that for `Nc1nc2c(c(NC(=O)Nc3cccc(Cl)c3)n1)CCCC2`, -2.8%; that for `C/N=C1/c2cc3cc(OC)ccc3n2CCN1Cc1ccccc1`, 69.7%.
Then `c1nc(N2CCCC2Cn2cncn2)c2sccc2n1` (stereo unspecified), with -9.19%; and `CC/C=C(\C)CN1CCC(CNC(=O)c2c[nH]c(=O)c(Cl)c2)C1` (stereo unspecified), with -13.2%.
Consider `Cc1cc(C)c2[nH]c(C(=O)NCCN3CCNC3=O)c(C)c2c1`, for which the cytotoxicity at 10 µM was 2.49%.
The result for `Cc1nc(CN2CCC(CNC(=O)NCCC3CCC3)CC2)oc1C` reads -0.5%.
For `CN(C)CCO[C@H]1CN(C(=O)c2cccs2)[C@@H]2COC[C@H]12`, the cytotoxicity at 10 µM was -3.83%.
The result for `Cc1cnc(N2CCCC3(CCOCC3)C2)nc1` reads -116%.
The result for `O=C(Nc1ccc(F)cc1)N1CCC2(CCC(=O)N(C3CC3)C2)CC1` reads 5.54%; that for `O=C(c1ccc(=O)[nH]c1)N1CCC(Oc2cccc(C(F)(F)F)c2)CC1`, 2.26%.
The result for `Cc1ccc(S(=O)(=O)NCCCN2CCC(O)CC2)c(F)c1` reads 4.24%; that for `CCC(CC)C(=O)N1CCN(Cc2cc(-c3ccncc3)nn2C)CC1`, -27.9%.
Take `CCC(C)N(CC)C(=O)c1ccc2[nH]nnc2c1` (stereo unspecified): the cytotoxicity at 10 µM was 10.5%.
The result for `Cc1noc2nc3c(c(C(=O)/N=c4\[nH]nc(C(C)C)s4)c12)CCC3` reads -6.53%.
Then `COCc1nc(CNC2CCCC(C)(C)C2)no1` (stereo unspecified), with 2.55%; and `CCc1ccc(O)c(C(=O)N2CCN(CC(=O)N(CC)CC)CC2)c1`, with 4.49%.
Consider `Cc1nc[nH]c1CN(Cc1ccccc1F)C1CC(C)(C)NC(C)(C)C1`, for which the cytotoxicity at 10 µM is -3.41%.
The result for `CCOCC(=O)NCC1(NC(C)c2ccccc2)CCOCC1` (stereo unspecified) reads -8.01%; that for `CC(=O)N1C[C@H](NC(=O)c2cscn2)[C@@H]2OCCC[C@@H]21`, 2.88%.
The result for `Cc1ccc(-n2ncc(C(=O)N3CCCC3c3cnn(C)c3)c2C)cc1` (stereo unspecified) reads -7.79%; that for `COc1cc(CNCCc2nc(C)cs2)cc2c1OCCO2`, -2.4%; that for `COc1ccc(-n2cc(CCO)cn2)cc1C`, -12.4%.
Then `Cc1c(NCc2ccccc2C#N)cccc1-n1cnnn1`, with 15.4%; and `CCNC(=O)[C@@H]1C[C@H](N)CN1C(=O)CCc1ccc(C)c(C)c1`, with 3.45%.
Regarding `CCn1c(=O)n(CC)c2cc(S(N)(=O)=O)ccc21`, the cytotoxicity at 10 µM was -7.72%.
In the case of `Cc1ncsc1C(=O)N1CCCN(Cc2cscn2)CC1`, the cytotoxicity at 10 µM is -9.67%.
With `Cn1cc(C2CCCN2C(=O)c2cnc(-c3ncccn3)s2)cn1` (stereo unspecified), the cytotoxicity at 10 µM was 18.8%.
Then `CC(=O)NCC(=O)N1Cc2nccn2CC(CN(C)C(C)C)C1` (stereo unspecified), with -75.7%.
Then `CSCC(=O)N1CCC(Oc2cccc(C)c2)CC1`, with 1.98%.
The result for `Cc1ccc(C(C)N(C)C(=O)c2ccc(=O)n(C)c2)s1` (stereo unspecified) reads -4.27%; that for `CNC(=O)C1CN(c2ccc(F)cc2)CCN1` (stereo unspecified), 7.9%.
Consider `Cc1ccccc1S(=O)(=O)N1CCc2c(ncnc2N(C)C)C1`, for which the cytotoxicity at 10 µM was -16.6%.
Then `O=C1CCCN1Cc1ccc(C(=O)N2CCCC2c2cccs2)cc1` (stereo unspecified), with 3.78%; and `Cc1noc(C)c1CN1CCO[C@H]2CN(Cc3cnn(C)c3)C[C@H]21`, with -0.292%.
The result for `CC(=O)Nc1ccccc1Sc1nc(Br)nn1C` reads -1.05%.
Then `Cc1nc[nH]c1CN1CCn2nc(CN3CC[C@H](F)C3)cc2C1`, with 5.01%; and `CCCn1cnc(S(=O)(=O)Nc2cccnc2-n2cccn2)c1`, with 15.4%; and `CCOC(=O)C1CCN(CCCc2nnnn2-c2ccccc2)CC1`, with 0.462%.
Consider `Cc1cc(C2CCC2)nc(N2CCC3(CC2)OCCCC3O)n1` (stereo unspecified), for which the cytotoxicity at 10 µM was 4.28%.
Turning to `Cc1ccc(CN2Cc3c(C(=O)N4CCOCC4)nn(C)c3C2)s1`, the cytotoxicity at 10 µM was 6.15%.
Then `Cc1cc(C)c2cc(CNCc3ccco3)c3nn(C)c(=O)n3c2c1`, with -13.6%; and `CNC(=O)[C@@H]1CN(C(=O)C(C)C)C[C@H]1c1ccnc(N2CCCC2)n1`, with 0.791%.
The result for `Cc1oc(C(=O)O)cc1S(=O)(=O)Nc1cc(F)ccc1F` reads -7.66%; that for `COc1ccc2c(c1)OCC(CNC(=O)c1ccncc1)C2` (stereo unspecified), -8.63%.
Regarding `CS(=O)(=O)Cc1ccc(C(=O)Nc2ccc3c(c2)C(=O)NC3)cc1`, the cytotoxicity at 10 µM was 10.8%.
The result for `C=C(C)COc1ccccc1C(=O)N1CCC2(CC1)CN(C)CCN2C` reads -50.2%; that for `CCCc1cc(CNC2CCN(c3nc(C)cc(C)n3)CC2)on1`, 7.51%.
For `CC(CNC1CCN(c2ccccn2)CC1)Oc1ccc(F)cc1` (stereo unspecified), the cytotoxicity at 10 µM came out at 7.43%.
The result for `COc1ccc(C2CCN(S(=O)(=O)CCCC#N)CC2)cc1` reads 7.13%; that for `Cc1cc(NC(=O)N(C)C2CCCN(c3ccccc3)C2=O)n(C)n1` (stereo unspecified), 5.42%.
The result for `COCCOC1CCN(C(C(=O)O)c2ccc(OC)c(F)c2)CC1` (stereo unspecified) reads 7.42%.
The result for `C=c1ccoc1=C1NN=C(CNC2CCCN(c3cccnn3)C2)O1` (stereo unspecified) reads -9.48%.
